The text below walks through data of ChEMBL document CHEMBL3585255, “The Cephalostatins. 24. Isolation, Structure, and Cancer Cell Growth Inhibition of Cephalostatin 20” (2015).

What all share (type): functional
Test [1] can be described thus: Cytotoxicity against human KM20L2 cells after 48 hrs by sulforhodamine B assay. To be noted: KM-20L2, 48 h. The gist of the method: (§1)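 Cells in RPMI1640 with 5% fetal bovine serum were plated in 96-well plates and incubated 24 h before serial dilutions of compound were added. After 48 h exposure, cells were fixed with trichloroacetic acid and stained with sulforhodamine B, and optical density was read on a plate reader. GI50, the concentration giving 50% reduction in net protein increase, was calculated from the OD data.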

For test [2], the system named is MCF7. The test is described as follows: Cytotoxicity against human MCF7 cells after 48 hrs by sulforhodamine B assay. To be noted: MCF7, 48 h. The gist of the method: as §1
Test [3] deals with SF-268. The test is described as follows: Cytotoxicity against human SF268 cells after 48 hrs by sulforhodamine B assay. To be noted: SF-268, 48 h. The gist of the method:
as §1

Test [4] can be described thus: Cytotoxicity against human BxPC3 cells after 48 hrs by sulforhodamine B assay. The conditions noted are these: BXPC-3, 48 h. A digest of the protocol: as §1
In test [5] the test system is NCI-H460. The test is described as follows: Cytotoxicity against human NCI-H460 cells after 48 hrs by sulforhodamine B assay. The conditions noted are these: NCI-H460, 48 h. The gist of the method: as §1
Test [6] deals with DU-145. The test is described as follows: Cytotoxicity against human DU145 cells after 48 hrs by sulforhodamine B assay. To be noted: DU-145, 48 h. A digest of the protocol: as §1

Where only a bound is given, the exact number is not on record here.

Regarding `C[C@@H]1[C@]2(O[C@H]3C=C4[C@@H]5CC[C@H]6Cc7nc8c(nc7C[C@]6(C)[C@H]5C[C@@H](O)[C@]4(C)[C@]31O)C[C@@H]1CC[C@H]3C4=CC[C@@H]5[C@H](C)[C@@](O)([C@H](O)CC(C)(C)O)OC[C@]45C(=O)C[C@]3(O)[C@@]1(C)C8)O[C@](C)(CO)C[C@H]2O`, the GI50 came out at 7.2 nM in test [1]; 22 nM in test [2]; 36 nM in test [3]; 16 nM in test [4]; 6 nM in test [5]; 210 nM in test [6].

With `C[C@@H]1[C@]2(O[C@H]3C=C4[C@@H]5CC[C@H]6Cc7nc8c(nc7C[C@]6(C)[C@H]5C[C@@H](O)[C@]4(C)[C@]31O)C[C@@H]1CC[C@H]3C4=CC[C@@H]5[C@H](C)[C@@]6(OC[C@]45C(=O)C[C@@H]3[C@@]1(C)C8)OC(C)(C)C[C@H]6O)O[C@](C)(CO)C[C@H]2O` [CEPHALOSTATIN 1], the GI50 in test [1] amounted to 0.066 nM; in test [2] it was 0.099 nM; in test [3], 1.6 nM; in test [4], 0.044 nM; in test [5], 0.044 nM; in test [6] it was 0.11 nM.

In the case of `C[C@@H]1[C@]2(O[C@H]3C=C4[C@@H]5CC[C@H]6Cc7nc8c(nc7C[C@]6(C)[C@H]5C[C@@H](O)[C@]4(C)[C@]31O)C[C@@H]1CC[C@H]3C4=CC[C@@H]5[C@H](C)[C@@]6(OC[C@]45C(=O)C[C@]3(O)[C@@]1(C)C8)OC(C)(C)C[C@H]6O)O[C@](C)(CO)C[C@H]2O` [CEPHALOSTATIN 2], the GI50 in test [1] worked out at 0.006 nM; in test [2], 0.022 nM; in test [3], 0.12 nM; in test [4] it was 0.022 nM; in test [5] it was 0.0056 nM; in test [6], 0.11 nM.

Consider `C[C@@H]1[C@]2(O[C@H]3C=C4[C@@H]5CC[C@H]6Cc7nc8c(nc7C[C@]6(C)[C@H]5C[C@@H](O)[C@]4(C)[C@]31O)C[C@@H]1CC[C@H]3C4=CC[C@@H]5[C@H](C)[C@@]6(OC[C@]45C(=O)C[C@]3(O)[C@@]1(C)C8)OC(C)(C)[C@@H](C)[C@H]6O)O[C@](C)(CO)C[C@H]2O` [CEPHALOSTATIN 3], for which the GI50 came out at 0.096 nM in test [1]; 0.032 nM in test [2]; 0.58 nM in test [3]; 0.043 nM in test [4]; 0.043 nM in test [5]; 0.16 nM in test [6].

As to `C[C@@H]1[C@]2(O[C@H]3C=C4[C@@H]5CC[C@H]6Cc7nc8c(nc7C[C@]6(C)[C@H]5C[C@@H](O)[C@]4(C)[C@]31O)C[C@@H]1CC[C@H]3[C@@]45O[C@@H]4C[C@@H]4[C@H](C)[C@@]6(OC[C@@]45C(=O)C[C@]3(O)[C@@]1(C)C8)OC(C)(C)C[C@H]6O)O[C@](C)(CO)C[C@H]2O` [CEPHALOSTATIN 4], the GI50 in test [1] amounted to 39 nM; in test [2], 43 nM; in test [3], 21 nM; in test [4], 36 nM; in test [5], 44 nM; in test [6] it was 31 nM.

In the case of `C[C@H]1[C@@H](O)C2(Oc3cc4c(c5c3[C@H](C[C@H]5O)[C@@H]2C)CC[C@H]2Cc3nc5c(nc3C[C@]42C)C[C@@H]2CC[C@H]3C4=C[C@@H]6O[C@@]7(C[C@]6(O)[C@@]4(C)[C@H](O)C[C@@H]3[C@@]2(C)C5)O[C@](C)(CO)C[C@H]7O)OC1(C)C` (some centres not stated) [CEPHALOSTATIN 5], the GI50 in test [1] is 100 nM; in test [2] it was 340 nM; in test [3], 440 nM; in test [4], 330 nM; in test [5], 150 nM; in test [6] it was 120 nM.

As for `C[C@H]1[C@H]2C[C@@H](O)c3c4c(cc(c32)OC12OC(C)(C)C[C@H]2O)[C@@]1(C)Cc2nc3c(nc2C[C@@H]1CC4)C[C@@]1(C)[C@@H](CC[C@H]2C4=C[C@@H]5O[C@@]6(C[C@]5(O)[C@@]4(C)[C@H](O)C[C@@H]21)O[C@](C)(CO)C[C@H]6O)C3` (some centres not stated) [CEPHALOSTATIN 6], the GI50 is 390 nM in test [1]; 550 nM in test [2]; 610 nM in test [3]; 380 nM in test [4]; 320 nM in test [5]; above 1100 nM in test [6].

Regarding `C[C@@H]1[C@]2(O[C@H]3C=C4[C@@H]5CC[C@H]6Cc7nc8c(nc7C[C@]6(C)[C@H]5C[C@@H](O)[C@]4(C)[C@]31O)C[C@@H]1CC[C@H]3C4=C[C@@H]5O[C@]6(CC[C@](C)(O)CO6)C[C@]5(O)[C@@]4(C)[C@H](O)C[C@@H]3[C@@]1(C)C8)O[C@](C)(CO)C[C@H]2O` [CEPHALOSTATIN 7], the GI50 in test [1] was determined as 48 nM; in test [2] it was 50 nM; in test [3] it was 110 nM; in test [4], 5 nM; in test [5], 8.2 nM; in test [6], 470 nM.

Take `C[C@@H]1C[C@]2(O[C@H]3C=C4[C@@H]5CC[C@H]6Cc7nc8c(nc7C[C@]6(C)[C@H]5C[C@@H](O)[C@]4(CO)[C@H]3[C@@H]2C)C[C@@H]2CC[C@H]3C4=C[C@@H]5O[C@]6(O[C@](C)(CO)C[C@H]6O)[C@@H](C)[C@]5(O)[C@@]4(C)[C@H](O)C[C@@H]3[C@@]2(C)C8)OC1(C)C` [CEPHALOSTATIN 8]: the GI50 is 47 nM in test [1]; 26 nM in test [2]; 150 nM in test [3]; 26 nM in test [4]; 15 nM in test [5]; above 1100 nM in test [6].

As to `C[C@@H]1[C@H]2CC=C3[C@@H]4CC[C@H]5Cc6nc7c(nc6C[C@]5(C)[C@H]4CC(=O)[C@@]32COC1(O)[C@H](O)CC(C)(C)O)C[C@@H]1CC[C@H]2C3=C[C@@H]4O[C@]5(O[C@](C)(CO)C[C@H]5O)[C@@H](C)[C@]4(O)[C@@]3(C)[C@H](O)C[C@@H]2[C@@]1(C)C7` (some centres not stated) [CEPHALOSTATIN 9], the GI50 in test [1] is 58 nM; in test [2], 110 nM; in test [3], 150 nM; in test [4] it was 14 nM; in test [5] it was 39 nM; in test [6], above 1100 nM.

Turning to `CO[C@H]1c2nc3c(nc2C[C@@H]2CC[C@H]4C5=C[C@@H]6O[C@]7(O[C@](C)(CO)C[C@H]7O)[C@@H](C)[C@]6(O)[C@@]5(C)[C@H](O)C[C@@H]4[C@]21C)C[C@@]1(C)[C@@H](CC[C@H]2C4=CC[C@@H]5[C@H](C)[C@@]6(OC[C@]45C(=O)C[C@@]21O)OC(C)(C)C[C@H]6O)C3` [CEPHALOSTATIN 10], the 50% growth inhibitory concentration (GI50) in test [1] was determined as 0.7 nM; in test [2], 1.4 nM; in test [3] it was 3.7 nM; in test [4] it was 1.3 nM; in test [5], 0.6 nM; in test [6], 8.5 nM.

As for `CO[C@H]1c2nc3c(nc2C[C@@H]2CC[C@H]4C5=CC[C@@H]6[C@@H](C)[C@]7(OC[C@]56C(=O)C[C@@H]4[C@]21C)OC(C)(C)C[C@H]7O)C[C@@]1(C)[C@@H](CC[C@H]2C4=C[C@@H]5O[C@]6(O[C@](C)(CO)C[C@H]6O)[C@@H](C)[C@]5(O)[C@@]4(C)[C@H](O)C[C@@H]21)C3` [CEPHALOSTATIN 11], the GI50 in test [1] came to 6.3 nM; in test [2] it was 4.1 nM; in test [3], 27 nM; in test [4], 4.9 nM; in test [5], 5.4 nM; in test [6], 23 nM.
